Data on nine compounds can be found in ChEMBL document CHEMBL4130378, “Discovery of pentacyclic triterpene 3β-ester derivatives as a new class of cholesterol ester transfer protein inhibitors” (Eur J Med Chem, 2017).

The target in data set [1] is T1, Cholesteryl ester transfer protein (Homo sapiens, UniProt P11597).
T1 sequence (P11597 whole entry): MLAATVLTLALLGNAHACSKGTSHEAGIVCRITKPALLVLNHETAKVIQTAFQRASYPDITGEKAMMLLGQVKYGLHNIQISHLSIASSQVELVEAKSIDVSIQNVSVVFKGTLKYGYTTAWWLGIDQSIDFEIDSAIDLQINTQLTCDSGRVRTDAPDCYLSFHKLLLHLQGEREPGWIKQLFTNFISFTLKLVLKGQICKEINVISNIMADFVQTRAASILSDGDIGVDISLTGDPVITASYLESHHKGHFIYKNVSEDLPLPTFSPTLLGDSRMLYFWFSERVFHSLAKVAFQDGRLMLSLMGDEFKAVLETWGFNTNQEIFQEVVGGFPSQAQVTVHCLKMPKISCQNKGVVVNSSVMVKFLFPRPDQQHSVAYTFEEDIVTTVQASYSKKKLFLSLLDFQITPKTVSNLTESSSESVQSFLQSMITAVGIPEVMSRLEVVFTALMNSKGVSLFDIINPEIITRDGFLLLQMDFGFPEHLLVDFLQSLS
As to the kind of experiment: Inhibition of recombinant human CETP after 3 hrs using fluorescent cholesteryl containing HDL after 3 hrs by fluorescence assay. The note with it: read-out: IC50.

Data set [2] can be described thus: Aqueous solubility of the compound. In kind it is physicochemical. Particulars: buffer.
The test system of data set [3] is Cavia porcellus. As to the kind of experiment: Antihyperlipidemic activity in high-fat fed guinea pig model assessed as increase in plasma HDL cholesterol level at 30 mg/kg administered via oral gavage as qd for 14 days measured 2 hrs post dose on day 14 relative to control. In kind it is functional. Summed up:
(§1)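 Male guinea pigs, 12 weeks old, fed a high-fat diet (2.5% coconut oil, 0.25% cholesterol) for two weeks. Gavage at 30 mg/kg once daily for two weeks while the diet continued. Plasma taken retro-orbitally 2 h after the day-14 dose. HDL-C, LDL-C, TG and TC reported as mean ± SD (n ≥ 6) versus the untreated high-fat model group.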

Data set [4] in a line: Terminal half life in normal fed guinea pig at 30 mg/kg administered via oral gavage by LC-MS/MS analysis. Particulars: in vivo, read-out: beta t1/2 (converted). In kind it is ADME, organism-based, Cavia porcellus.
The test system of data set [5] is Mus musculus. Description: Antihyperlipidemic activity in transgenic ap2-CETPTg mouse model assessed as increase in plasma HDL cholesterol levels at 30 mg/kg, po qd for 14 days measured 2 hrs post dose on day 14 by automated lipid analyzer relative to control. In kind it is functional. Summed up: (§2)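 ap2-CETPTg mice, which express human CETP in adipose tissue. Oral 30 mg/kg once daily for two weeks in DMSO/cremophor/saline 3:4:93. Retro-orbital blood drawn 2 h after the day-14 dose. HDL-C, LDL-C, TG and TC measured on an automated lipid analyzer, mean ± SD (n ≥ 6), versus control group.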

The test system of data set [6] is Cavia porcellus. Description: Hypolipidemic activity in high-fat fed guinea pig model assessed as reduction in plasma triglyceride levels at 30 mg/kg administered via oral gavage as qd for 14 days measured 2 hrs post dose on day 14 relative to control. In kind it is functional. Also on record: scale not given: the % may be the effect or the level left. Summed up:
as §1

Data set [7] concerns Cavia porcellus. Description: Drug metabolism in normal fed guinea pig assessed as formation of oleanolic acid at 30 mg/kg administered via oral gavage by LC-MS/MS analysis. It counts as ADME, organism-based. Particulars: in vivo.
A short description of data set [8]: MRT (0 to infinity) in normal fed guinea pig at 30 mg/kg administered via oral gavage by LC-MS/MS analysis. The note with it: in vivo. It counts as ADME, organism-based, Cavia porcellus.
The nature of data set [9]: Cmax in normal fed guinea pig at 30 mg/kg administered via oral gavage by LC-MS/MS analysis. More on the design: dose 30 mg/kg, route oral. The note with it: in vivo. In kind it is ADME, organism-based, Cavia porcellus.
Data set [10] can be described thus: Octanol-water partition coefficient, log P of the compound at pH 7.4 by HPLC based shake flask method. It counts as physicochemical.
Data set [11] in a line: AUC (0 to infinity) in normal fed guinea pig at 30 mg/kg administered via oral gavage by LC-MS/MS analysis. Also on record: dose 30 mg/kg, route oral, time infinity. The note with it: in vivo. It counts as ADME, organism-based, Cavia porcellus.
Data set [12] relates to Cavia porcellus. As to the kind of experiment: Antihyperlipidemic activity in normal fed guinea pig model assessed as increase in plasma HDL cholesterol level at 30 mg/kg administered via oral gavage as qd for 14 days measured 2 hrs post dose on day 14 relative to control. It counts as functional. An outline of the steps:
(§3)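 Male guinea pigs, 12 weeks old, on normal diet. Gavage at 30 mg/kg once daily for two weeks. Retro-orbital plasma collected 2 h after dosing on day 14. HDL-C and LDL-C reported as mean ± SD (n ≥ 6) versus vehicle control group.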

Data set [13] is described as follows: AUC (0 to 48 hrs) in normal fed guinea pig at 30 mg/kg administered via oral gavage by LC-MS/MS analysis. More on the design: time < 48 hr, dose 30 mg/kg, route oral. Particulars: in vivo. In kind it is ADME, organism-based, Cavia porcellus.
In data set [14] the test system is Cavia porcellus. Description: Hypolipidemic activity in high-fat fed guinea pig model assessed as reduction in plasma total cholesterol levels at 30 mg/kg administered via oral gavage as qd for 14 days measured 2 hrs post dose on day 14 relative to control. Also on record: scale not given: the % may be the effect or the level left. In kind it is functional. Summed up: as §1

The nature of data set [15]: Tmax in normal fed guinea pig at 30 mg/kg administered via oral gavage by LC-MS/MS analysis. Particulars: in vivo. In kind it is ADME, organism-based, Cavia porcellus.
In data set [16] the test system is Cavia porcellus. As to the kind of experiment: Toxicity in high-fat fed guinea pig model assessed as effect on systolic blood pressure at 30 mg/kg administered via oral gavage as qd for 14 days. Particulars: in vivo, 336 h. In kind it is organism-based.
Data set [17] relates to Mus musculus. Description: Hypolipidemic activity in transgenic ap2-CETPTg mouse model assessed as reduction in plasma LDL cholesterol levels at 30 mg/kg, po qd for 14 days measured 2 hrs post dose on day 14 by automated lipid analyzer relative to control. It counts as functional. Also on record: scale not given: the % may be the effect or the level left. An outline of the steps:
as §2

For data set [18], the system named is Cavia porcellus. Description: Hypolipidemic activity in high-fat fed guinea pig model assessed as reduction in plasma LDL cholesterol levels at 30 mg/kg administered via oral gavage as qd for 14 days measured 2 hrs post dose on day 14 relative to control. In kind it is functional. Also on record: scale not given: the % may be the effect or the level left. Summed up:
as §1

Data set [19] relates to Cavia porcellus. Description: Hypolipidemic activity in normal fed guinea pig model assessed as reduction in plasma LDL cholesterol levels at 30 mg/kg administered via oral gavage as qd for 14 days measured 2 hrs post dose on day 14 relative to control. In kind it is functional. Also on record: scale not given: the % may be the effect or the level left. Summed up: as §3

Data set [20] has as its system Mus musculus. As to the kind of experiment: Hypolipidemic activity in transgenic ap2-CETPTg mouse model assessed as reduction in plasma total cholesterol levels at 30 mg/kg, po qd for 14 days measured 2 hrs post dose on day 14 by automated lipid analyzer relative to control. It counts as functional. Also on record: scale not given: the % may be the effect or the level left. An outline of the steps: as §2

For data set [21], the system named is Cavia porcellus. Description: Toxicity in normal fed guinea pig model assessed as effect on systolic blood pressure at 30 mg/kg administered via oral gavage as qd for 14 days. It counts as organism-based. Particulars: in vivo, 336 h.
Data set [22] is described as follows: MRT (0 to 48 hrs) in normal fed guinea pig at 30 mg/kg administered via oral gavage by LC-MS/MS analysis. In kind it is ADME, organism-based, Cavia porcellus. The note with it: in vivo.
Data set [23] relates to Mus musculus. As to the kind of experiment: Hypolipidemic activity in transgenic ap2-CETPTg mouse model assessed as reduction in plasma triglyceride levels at 30 mg/kg, po qd for 14 days measured 2 hrs post dose on day 14 by automated lipid analyzer relative to control. In kind it is functional. More on the design: scale not given: the % may be the effect or the level left. Summed up: as §2

Turning to `C=C(C)[C@@H]1CC[C@]2(C(=O)O)CC[C@]3(C)[C@H](CC[C@@H]4[C@@]5(C)CC[C@H](OC(=O)CCCC(=O)O)C(C)(C)[C@@H]5CC[C@]43C)[C@@H]12`, the IC50 (commonly the point on the concentration scale where inhibition reaches its midpoint) in data set [1] is 38 µM.
In the case of `CC1(C)CC[C@]2(C(=O)O)CC[C@]3(C)C(=CC[C@@H]4[C@@]5(C)CC[C@H](OC(=O)CCN6CCOCC6)C(C)(C)[C@@H]5CC[C@]43C)[C@@H]2C1`, in [1], the half-inhibitory concentration (IC50) was 68.5 µM.
As for `CC1(C)CC[C@]2(C(=O)O)CC[C@]3(C)C(=CC[C@@H]4[C@@]5(C)CC[C@H](OC(=O)CCCC(=O)O)C(C)(C)[C@@H]5CC[C@]43C)[C@@H]2C1`, in [1], the IC50 is 3.5 µM.
Still for that read-out and setting: the result for `CC1(C)CC[C@]2(C(=O)OCC(=O)O)CC[C@]3(C)C(=CC[C@@H]4[C@@]5(C)CC[C@H](OC(=O)CCCC(=O)O)C(C)(C)[C@@H]5CC[C@]43C)[C@@H]2C1` reads 38.9 µM.
Same read-out and setting: the result for `CC1(C)CC[C@]2(C(=O)O)CC[C@]3(C)C(=CC[C@@H]4[C@@]5(C)CC[C@H](OC(=O)CCCCC(=O)O)C(C)(C)[C@@H]5CC[C@]43C)[C@@H]2C1` reads 7 µM; that for `CC1(C)CC[C@]2(C(=O)O)CC[C@]3(C)C(=C2C1)CC[C@@H]1[C@@]2(C)CC[C@H](OC(=O)CCCC(=O)O)C(C)(C)[C@@H]2CC[C@]13C`, 10.3 µM.
Turning to `CC1(C)CC[C@]2(C(=O)O)CC[C@]3(C)C(=CC[C@@H]4[C@@]5(C)CC[C@H](OC(=O)CCC(=O)NCCS(=O)(=O)O)C(C)(C)[C@@H]5CC[C@]43C)[C@@H]2C1`, the IC50 in data set [1] amounted to 23.1 µM.
On to `CC1(C)CC[C@]2(C(=O)O)CC[C@]3(C)C(=CC[C@@H]4[C@@]5(C)CC[C@H](OC(=O)c6ccccc6C(=O)O)C(C)(C)[C@@H]5CC[C@]43C)[C@@H]2C1`, for which the solubility result in [2] is recorded as “Soluble”. In addition, the Activity with Cavia porcellus [3] was 72.8%; with Mus musculus [5], 11.1%; in the data set on Cavia porcellus [6], 27.3%; with Cavia porcellus [12], 32.3%; in the data set on Cavia porcellus [14] it was 20.3%; in the data set on Cavia porcellus [16], “Non-Toxic”. Further, the Activity with Mus musculus [17] was 34.2%; in the data set on Cavia porcellus [18], 40.8%; in the data set with Cavia porcellus [19] it was 19.8%; with Mus musculus [20], 5.8%; in the data set with Cavia porcellus [21], “Non-Toxic”; with Mus musculus [23], 29.3%. Besides, the half-life in data set [4] was 18.8 h. The IC50 in data set [1] amounted to 2.3 µM. Moreover, the Drug metabolism result in the data set on Cavia porcellus [7] is “Metabolite_Detected”. Also, the MRT inf (commonly the average time that molecules of a dose stay in the body) in data set [8] is 23.4 h. Also, the peak level in data set [9] (Cmax) was 1270 ng/mL. In addition, in data set [10], the logD – broadly, lipophilicity at a set pH, counting ionised and neutral species – was 0.49. The AUC(0-inf) (as a rule, total exposure, with the tail of the curve extrapolated) in [11] was determined as 10900 ng·h/mL. In addition, in [13], the AUC(0-t) (commonly exposure summed from dosing to a finite time, without extrapolation to infinity) at 48 h is 9340 ng·h/mL. Moreover, the Tmax (in general, the time from dosing to the highest level) in data set [15] was found to be 1.46 h. The MRT last (commonly the average time that molecules of a dose stay in the body) in data set [22] was determined as 14.9 h.
Regarding `C[C@H]1[C@H](C)CC[C@]2(C(=O)O)CC[C@]3(C)C(=CC[C@@H]4[C@@]5(C)CC[C@H](OC(=O)CCCC(=O)O)C(C)(C)[C@@H]5CC[C@]43C)[C@H]12`, in [1], the concentration for half-maximal inhibition (IC50) was determined as 3.4 µM.
